The subject of data set [1] is Staphylococcus aureus. The data set is described as follows: Antibacterial activity against vancomycin-resistant Staphylococcus aureus isolate 1 after 16 hrs by broth micro dilution method. Format: functional. As to conditions: isolate 1, 16 h. In short, it runs like this: (§1)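 Mueller-Hinton broth microdilution. Bacteria were grown overnight at 37 °C with shaking, diluted 1:100 and grown to mid-exponential phase. About 3 × 10^5 CFU per well went into MH with test compound (0–256 μg/mL) in DMSO vehicle. Plates were incubated at 37 °C for 16 h. MIC was the lowest concentration without growth visible by eye; three independent assays.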

In data set [2] the test system is Staphylococcus aureus. The data set is described as follows: Antibacterial activity against vancomycin-resistant Staphylococcus aureus isolate 10 after 16 hrs by broth micro dilution method. Format: functional. As to conditions: isolate 10, 16 h. An outline of the steps:
as §1

Data set [3] has as its system Staphylococcus aureus. Nature of the data set: Antibacterial activity against Staphylococcus aureus ATCC 25923 after 16 hrs by broth micro dilution method. Conditions: ATCC 25923, 16 h. Format: functional. An outline of the steps: as §1
The next data set deals with Escherichia coli. The data set is described as follows: Antibacterial activity against Escherichia coli RFM795 harboring lptD gene mutant after 16 hrs by broth micro dilution method. Format: functional. As to conditions: RFM795, 16 h. In short, it runs like this: as §1
Data set [4] concerns Staphylococcus aureus. Nature of the data set: Antibacterial activity against methicillin-sensitive Staphylococcus aureus UAMS-1 after 16 hrs by broth micro dilution method. Format: functional. As to conditions: UAMS-1, 16 h. An outline of the steps: as §1
Data set [5] has as its system Staphylococcus aureus. The data set is described as follows: Antibacterial activity against methicillin-resistant Staphylococcus aureus LAC JE2 after 16 hrs by broth micro dilution method. Format: functional. Conditions: LAC JE2, 16 h. In short, it runs like this: as §1
Data set [6] relates to Staphylococcus aureus. Nature of the data set: Antibacterial activity against vancomycin-intermediate Staphylococcus aureus Mu50 after 16 hrs by broth micro dilution method. Format: functional. Conditions: Mu50, 16 h. In short, it runs like this: as §1
For the next data set, the system named is HepG2. Nature of the data set: Cytotoxicity against human HepG2 cells at <= 64 ug/ml by MTT assay. Format: cell-based. In short, it runs like this:
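HepG2 human hepatocellular carcinoma cells; colorimetric MTT cell proliferation assay; compound tested at final concentrations up to 64 μg/mL.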

Data set [7] concerns the target T1, UDP-N-acetylglucosamine 1-carboxyvinyltransferase 1 (Staphylococcus aureus subsp. aureus N315) (UniProt P84058).
T1 sequence (whole entry): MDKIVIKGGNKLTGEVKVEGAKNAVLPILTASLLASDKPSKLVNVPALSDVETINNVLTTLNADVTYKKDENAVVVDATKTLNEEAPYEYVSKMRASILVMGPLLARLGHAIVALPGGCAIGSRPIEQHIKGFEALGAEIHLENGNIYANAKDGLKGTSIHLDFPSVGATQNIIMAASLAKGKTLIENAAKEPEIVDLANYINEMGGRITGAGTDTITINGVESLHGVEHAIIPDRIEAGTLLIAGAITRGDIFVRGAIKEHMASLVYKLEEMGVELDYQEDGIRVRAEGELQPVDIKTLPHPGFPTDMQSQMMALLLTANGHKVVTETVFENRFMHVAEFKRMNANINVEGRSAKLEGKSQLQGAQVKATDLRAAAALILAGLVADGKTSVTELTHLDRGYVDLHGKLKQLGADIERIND
Nature of the data set: Inhibition of GST-tagged Staphylococcus aureus MurA expressed in Escherichia coli BL21(DE3) cells assessed as reduction in EP-UDP-GlcNAc production at 650 uM preincubated with UDP-GlcNAc and enzyme for 10 mins followed by PEP addition measured after 3 hrs by HPLC analysis. An outline of the steps:
(§2)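 Tag-cleaved S. aureus MurA, 1.0 μg. Preincubated 10 min on ice with 650 μM compound plus 400 μM PEP or 400 μM UDP-GlcNAc. Reaction started with 600 μM of the other substrate, then run 3 h at room temperature in triple replicates. UDP-GlcNAc and EP-UDP-GlcNAc separated by anion-exchange HPLC.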

For data set [8], the target named is T1, UDP-N-acetylglucosamine 1-carboxyvinyltransferase 1 (Staphylococcus aureus subsp. aureus N315). Nature of the data set: Inhibition of GST-tagged Staphylococcus aureus MurA expressed in Escherichia coli BL21(DE3) cells assessed as reduction in EP-UDP-GlcNAc production at 650 uM preincubated with PEP and enzyme for 10 mins followed by UDP-GlcNAc addition measured after 3 hrs by HPLC analysis. An outline of the steps:
as §2

Data set [9] has as its target T2, UDP-N-acetylglucosamine 1-carboxyvinyltransferase 1 (Staphylococcus aureus subsp. aureus N315, UniProt P84058).
T2 sequence (P84058 whole entry): T1 sequence (whole entry)
The data set is described as follows: Inhibition of GST-tagged Staphylococcus aureus MurA expressed in Escherichia coli BL21(DE3) cells preincubated with PEP and enzyme for 10 mins followed by UDP-GlcNAc addition measured after 3 hrs by HPLC analysis. An outline of the steps:
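Purified S. aureus MurA (GST tag cleaved off by PreScission protease, 350 nM) was preincubated 10 min with 300 μM PEP and albocycline (0–5000 μM) in 50 mM Tris, 2 mM KCl at 25 °C, in triplicate. UDP-GlcNAc was then added and the reaction run 3 h at room temperature. UDP-GlcNAc and EP-UDP-GlcNAc were separated by MonoQ anion-exchange HPLC with an ammonium bicarbonate gradient. Percent inhibition came from relative peak areas, and IC50 from a nonlinear dose-response fit.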

Data set [10] has as its target UDP-N-acetylglucosamine 1-carboxyvinyltransferase (Escherichia coli K-12) (UniProt P0A749). Nature of the data set: Inhibition of GST-tagged Escherichia coli MurA expressed in Escherichia coli BL21(DE3) cells preincubated with PEP and enzyme for 10 mins followed by UDP-GlcNAc addition measured after 3 hrs by HPLC analysis. An outline of the steps:
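GST-tagged enzyme, GST removed by PreScission protease after glutathione affinity capture. Conditions: 50 mM Tris, 2 mM KCl, room temperature (25 °C), in triplicate. Enzyme preincubated 10 min with PEP and compound, then UDP-GlcNAc added. Substrate and product separated by MonoQ anion-exchange HPLC with an ammonium bicarbonate gradient. Percent inhibition taken from UDP-GlcNAc/EP-UDP-GlcNAc peak areas.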

Data set [11] relates to Staphylococcus aureus. Nature of the data set: Antibacterial activity against methicillin-resistant Staphylococcus aureus. Format: functional. In short, it runs like this:
as §1

Data set [12] concerns the target T2, UDP-N-acetylglucosamine 1-carboxyvinyltransferase 1. Nature of the data set: Inhibition of Staphylococcus aureus MurA assessed as reduction in [3H]GlcNAc uptake.
Data set [13] has as its system UDP-N-acetylglucosamine 1-carboxyvinyltransferase 2 (Staphylococcus aureus). The data set is described as follows: Inhibition of GST-tagged Staphylococcus aureus MurZ expressed in Escherichia coli BL21(DE3) cells preincubated with PEP and enzyme for 10 mins followed by UDP-GlcNAc addition measured after 3 hrs by HPLC analysis.

Converted amounts (≈) assume the structure as drawn. The source made the active and inactive calls. The rule behind the calls is not given here.

Sequence of UDP-N-acetylglucosamine 1-carboxyvinyltransferase (Escherichia coli K-12) (P0A749 whole entry): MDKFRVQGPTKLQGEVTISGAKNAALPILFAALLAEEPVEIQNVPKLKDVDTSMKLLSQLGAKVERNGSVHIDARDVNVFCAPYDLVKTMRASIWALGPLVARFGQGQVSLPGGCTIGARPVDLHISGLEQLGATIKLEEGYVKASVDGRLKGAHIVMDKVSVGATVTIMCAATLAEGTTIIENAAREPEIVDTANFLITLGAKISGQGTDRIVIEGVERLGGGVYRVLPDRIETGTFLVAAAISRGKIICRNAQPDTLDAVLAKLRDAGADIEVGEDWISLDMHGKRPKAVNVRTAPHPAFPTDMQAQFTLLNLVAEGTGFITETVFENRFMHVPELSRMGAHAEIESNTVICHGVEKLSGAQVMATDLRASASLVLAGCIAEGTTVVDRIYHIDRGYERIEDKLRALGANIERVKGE

For the molecule `CN[C@H](CC(C)C)C(=O)N[C@H]1C(=O)N[C@@H](CC(N)=O)C(=O)N[C@H]2C(=O)N[C@H]3C(=O)N[C@H](C(=O)N[C@H](C(=O)O)c4cc(O)cc(O)c4-c4cc3ccc4O)[C@H](O)c3ccc(c(Cl)c3)Oc3cc2cc(c3O[C@@H]2O[C@H](CO)[C@@H](O)[C@H](O)[C@H]2O[C@H]2C[C@](C)(N)[C@H](O)[C@H](C)O2)Oc2ccc(cc2Cl)[C@H]1O` [VANCOMYCIN], the MIC in the data set on Staphylococcus aureus [1] and with Staphylococcus aureus [2] was over 64 µg/mL in each case.
Consider `C[C@@H]1O[C@@H]1P(=O)(O)O` [FOSFOMYCIN], for which the MIC came out at 32 µg/mL (≈ 232 µM) with Staphylococcus aureus [3] and 1 µg/mL (≈ 7.24 µM) against Escherichia coli.
Consider `CO[C@H]1/C=C/[C@@](C)(O)/C=C/C(=O)O[C@H](C)[C@@H](C)CC/C=C/1C`, for which the MIC in the data set with Staphylococcus aureus [3] is 1 µg/mL (≈ 3.24 µM); in the data set on Escherichia coli, over 256 µg/mL; against Staphylococcus aureus [4] it was 0.5 µg/mL (≈ 1.62 µM); in the data set with Staphylococcus aureus [5], 2 µg/mL (≈ 6.48 µM); against Staphylococcus aureus [6], 2 µg/mL (≈ 6.48 µM); in the data set on Staphylococcus aureus [1] it was 4 µg/mL (≈ 13 µM). Further, the MIC was 1 µg/mL (≈ 3.24 µM) against Staphylococcus aureus [2] and 0.5 to 1 µg/mL (≈ 1.62 to 3.24 µM) in the data set with Staphylococcus aureus [11]. Besides, in the data set with HepG2, the Activity entry is listed as “Non-Toxic”. The inhibition result in data set [7], in [10] and in data set [13] was “inactive” throughout. In addition, the inhibition result in data set [8] was “Active”. The IC50 came out at 480 µM in data set [9] and 112 µM in data set [12].

For the origin of these results see ChEMBL document CHEMBL4118218, “Elucidating the inhibition of peptidoglycan biosynthesis in Staphylococcus aureus by albocycline, a macrolactone isolated from Streptomyces maizeus” (Bioorg Med Chem, 2018).
